Assay outcomes from PubChem BioAssay.
SIAE primary = human SIAE inhibition, primary screen | Q9HAT2 | SIAE FP-Rh probe binding, fluorescence polarization | inhibition, % at 9.66 µM | 370,000 tested, 0.69% active | AID 1053197;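 active means inhibition above a cutoff: mean of compounds within the control limits plus 3 SD of those, cut at about 17% in these data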
Target sequence (Q9HAT2 whole entry, looked up): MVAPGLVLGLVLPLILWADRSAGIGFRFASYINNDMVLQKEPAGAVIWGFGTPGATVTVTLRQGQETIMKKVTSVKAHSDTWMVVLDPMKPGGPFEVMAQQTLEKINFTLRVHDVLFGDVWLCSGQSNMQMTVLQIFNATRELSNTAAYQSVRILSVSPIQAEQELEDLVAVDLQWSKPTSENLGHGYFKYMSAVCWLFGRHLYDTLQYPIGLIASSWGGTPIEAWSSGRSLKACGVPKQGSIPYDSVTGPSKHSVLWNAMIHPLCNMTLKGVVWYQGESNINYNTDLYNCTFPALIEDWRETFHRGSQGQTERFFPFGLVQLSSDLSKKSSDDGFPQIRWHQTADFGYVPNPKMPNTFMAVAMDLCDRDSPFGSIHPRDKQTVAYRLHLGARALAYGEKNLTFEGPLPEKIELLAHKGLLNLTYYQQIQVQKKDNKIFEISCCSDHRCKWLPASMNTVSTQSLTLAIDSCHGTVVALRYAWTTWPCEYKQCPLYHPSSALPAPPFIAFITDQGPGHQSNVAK
mABHD4 FP = ABHD4 (mouse) inhibition, primary FP screen; purified mABHD4, FP-Rh probe fluorescence polarization; Q8VD66; inhibition, % at 8.92 µM; 370,000 tested, 0.54% active;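 active means inhibition exceeding the mean over every tested compound plus 3 SD, cut at about 30% in these data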
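Test system: mouse ABHD4 enzyme, wild type. Reagent: FP-Rh fluorescent activity-based probe, added after compound pre-incubation. Timing: pre-incubation 45 min, probe exposure 60 min, at 25 °C. Technique: FP readout, ex 525 nm / em 598 nm. Benchmarks: high control S159A mutant with DMSO, low control median of compound wells.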
TCR-CD3 inh = blocks the human TCR-CD3 interaction | TAMRA-labeled TCR probe fluorescence, biochemical | inhibition, % at 9.4 µM | 360,000 tested, 0.37% active; in the data active means inhibition above about 19%;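 further: recombinant mutant TCR 2C K166C tagged with TAMRA read by polarization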
HTRA1 inhibitor = inhibitors of human serine peptidase HTRA1; Q92743; recombinant HTRA1, FP-rhodamine activity-based probe, fluorescence polarization; inhibition, % at 5.96 µM; 340,000 tested, 0.5% active; in the data active means inhibition above about 36%
ARNT TACC3 PPI = disruptors of human ARNT/TACC3 interaction; 390,000 tested, 0.66% active; AlphaScreen His-ARNT PAS-B/GST-TACC3 binding, luminescence; TACC3 fragment carries E629A point mutation; Q9Y6A5; AID 623870; inhibition, % at 9.99 µM;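 active means mean inhibition of replicates at least 50% and at least half of replicates each reaching 50%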
SIAE inh conf = confirmation of human SIAE inhibitors; shares compounds with SIAE primary; SIAE FP-Rh activity-based probe, fluorescence polarization; 2,300 tested, 13% active; inhibition, % at 9.66 µM;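 active means mean inhibition of the replicates above the hit cutoff set in the primary screen, cut at about 17% in these data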;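 further: inhibitors lower polarization as more probe stays unbound to SIAE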
Each line names hits and unclear results; the compound was inactive in the other large screens (follow-up assays come after a bar, where shown). A selection: hits, their analogues and other compounds. The true share with any hit is near 1.8%.

O=C(O)CNc1ccccc1C(=O)O	SIAE primary 38 | SIAE inh conf inactive
COCC(=O)N(C)C[C@@H]1Oc2ncc(C#C[C@@H](C)O)cc2C(=O)N([C@@H](C)CO)C[C@@H]1C	none (no result: SIAE primary, mABHD4 FP, TCR-CD3 inh, HTRA1 inhibitor)
Cc1ccc(NS(=O)(=O)c2ccc3c(c2)C(=O)c2ccccc2C3=O)c(C)c1	SIAE primary 18 | SIAE inh conf inactive
CCCn1c(=O)[nH]c(=O)c2c1nc(-c1ccc(C#N)cc1)n2CCOC	SIAE primary 17 | SIAE inh conf inactive
C[C@H]1CN([C@@H](C)CO)S(=O)(=O)c2ccc(-c3cccc(C#N)c3)cc2O[C@H]1CN(C)C(=O)c1ccncc1	none (no result: SIAE primary, mABHD4 FP, TCR-CD3 inh, HTRA1 inhibitor)
C[C@@H]1CN([C@@H](C)CO)C(=O)c2cc(NC(=O)CCC(F)(F)F)ccc2O[C@H]1CN(C)Cc1ccc(-c2ccccc2)cc1	none (no result: SIAE primary, mABHD4 FP, TCR-CD3 inh, HTRA1 inhibitor)
O=C(COC(=O)c1ccc(CSc2ccc(Cl)cc2)cc1)Nc1ccccc1	SIAE primary 20 (no result: ARNT TACC3 PPI) | SIAE inh conf inactive
O=[N+]([O-])c1ccc(NN=Cc2ccccc2O)nc1	none
CC(C)NC(=O)N(C)C[C@@H]1Oc2ccc(NC(=O)Nc3ccc4c(c3)OCO4)cc2CC(=O)N([C@@H](C)CO)C[C@H]1C	none (no result: SIAE primary, mABHD4 FP, TCR-CD3 inh, HTRA1 inhibitor)
C[C@@H]1CN([C@H](C)CO)S(=O)(=O)c2ccc(-c3ccc(C#N)cc3)cc2O[C@H]1CN(C)Cc1ccccn1	none (no result: SIAE primary, mABHD4 FP, TCR-CD3 inh, HTRA1 inhibitor)
COc1ccc(C(=O)N/N=C/c2ccc(OC)c(CN3CCCc4ccccc43)c2)cc1	none
Nc1ccc(N2CCOCC2)c(S(=O)(=O)Nc2ccccc2Cl)c1	SIAE primary 39 | SIAE inh conf inactive
Cc1ccc(S(=O)(=O)N[C@H]2CC[C@H](CC(=O)NC3CCCCC3)O[C@H]2CO)cc1	none (no result: SIAE primary, mABHD4 FP, TCR-CD3 inh, HTRA1 inhibitor)
C[C@H]1CN([C@@H](C)CO)C(=O)c2cc(C3=CCCCC3)cnc2O[C@H]1CN(C)Cc1ccc(C(=O)O)cc1	none (no result: SIAE primary, mABHD4 FP, TCR-CD3 inh, HTRA1 inhibitor)
CN(C)c1ccc(N=Cc2nc(-c3ccccc3)oc2O)cc1	SIAE primary 18 | SIAE inh conf inactive
CSC1=NC(C)(C)C=C(/C=C/c2ccc(Cl)cc2)N1	SIAE primary 17 | SIAE inh conf inactive
O=C(O)CCCn1cc(NC(=O)c2cccc(F)c2)cn1	SIAE primary 20 | SIAE inh conf inactive
O=C(CN1C(=O)NC2(CCCCCCC2)C1=O)N1CCc2ccccc2C1	none
C[C@H](O)C#Cc1ccc2c(c1)O[C@H](CN(C)C(=O)Cc1ccccn1)[C@@H](C)CN([C@@H](C)CO)S2(=O)=O	none (no result: SIAE primary, mABHD4 FP, TCR-CD3 inh, HTRA1 inhibitor)
O=C(NC(=S)Nc1cccc(S(=O)(=O)NC2=NCCC2)c1)c1cc(-c2ccco2)nc2ccccc12	none (no result: ARNT TACC3 PPI)
Cc1c(NC(=S)NC(=O)c2cccc(Br)c2)c(=O)n(-c2ccccc2)n1C	SIAE primary 17 | SIAE inh conf inactive
CN(C)CCN(C(=O)C1CCN(S(=O)(=O)c2cccs2)CC1)c1nc2c(F)cccc2s1	SIAE primary 19 | SIAE inh conf inactive
COc1cc(/C=N/Nc2nc3ccccc3[nH]2)ccc1O	SIAE primary 18 | SIAE inh conf inactive
C/C(=N/NC(=O)c1ccccn1)c1ccncc1	none
O=C(Nc1ccc(-c2csc(Nc3ccccc3)n2)cc1)c1cc([N+](=O)[O-])cc(C(F)(F)F)c1	SIAE primary 40 | SIAE inh conf 20
COc1cc2ccccc2cc1C(=O)N1CCN(C(C)=O)CC1	SIAE primary 22 | SIAE inh conf inactive
C[C@H]1CCCCO[C@H](CN(C)C(=O)Nc2ccc3c(c2)OCO3)[C@@H](C)CN([C@@H](C)CO)C(=O)c2cc(NC(=O)NC3CCCCC3)ccc2O1	none (no result: SIAE primary, mABHD4 FP, TCR-CD3 inh, HTRA1 inhibitor)
CC(C)c1ccc(NC(=O)/C(C#N)=C/c2ccncc2)cc1	SIAE primary 18 | SIAE inh conf inactive
CCC(=O)Nc1cccc2cccnc12	none
COc1ccc2[nH]c(O)c(N=O)c2c1	SIAE primary 26 | SIAE inh conf 23
CCCCCCCCC(c1nc2ccccc2[nH]1)N1CCN=C1c1cc2ccccc2[nH]1 (configuration not stated)	SIAE primary 22 (no result: HTRA1 inhibitor, ARNT TACC3 PPI) | SIAE inh conf 28
CCCC(=Nc1ccccc1)C1=C(O)C(C(=O)OC)C(C)(C)CC1=O (configuration not stated)	none
COc1ccc(C(NC(C)=O)c2nccc3cc(OC)c(OC)cc23)cc1OC (configuration not stated)	none
CCOc1cc(N2CCOCC2)c(OCC)cc1NC(=O)c1ccc(NC(C)=O)cc1	SIAE primary 23 | SIAE inh conf inactive
Cc1cccc2c(N=NC(=O)c3ccc(NS(=O)(=O)c4cccs4)cc3)c(O)[nH]c12	none
COc1ccc(OCCC(=O)Nc2ccc(S(N)(=O)=O)cc2)cc1	SIAE primary 18 | SIAE inh conf inactive
O=C1C(CSCc2ccccc2)NC(=S)N1c1ccccc1 (configuration not stated)	SIAE primary 100 (no result: HTRA1 inhibitor, ARNT TACC3 PPI) | SIAE inh conf inactive
Cc1noc(C)c1NC(=O)Nc1ccc2c(c1)C(=O)N(C)[C@H]1CC[C@@H](CC(=O)NCc3ccc(Cl)cc3)O[C@H]1CO2	none (no result: SIAE primary, mABHD4 FP, TCR-CD3 inh, HTRA1 inhibitor)
C[C@@H]1CN([C@@H](C)CO)C(=O)c2cc(NC(=O)Cc3ccccc3)ccc2O[C@@H](C)CCCCO[C@@H]1CN(C)Cc1ccc(C(=O)O)cc1	none (no result: SIAE primary, mABHD4 FP, TCR-CD3 inh, HTRA1 inhibitor)
O=C(CC(F)(F)F)N1C[C@H]2[C@@H](c3ccccc31)[C@@H](CO)N2C(=O)c1cccnc1	none (no result: SIAE primary, mABHD4 FP, TCR-CD3 inh, HTRA1 inhibitor)
O=[N+]([O-])c1ccc(O)c(/C=N/Nc2nc3ccccc3[nH]2)c1	SIAE primary 19, ARNT TACC3 PPI 83 | SIAE inh conf inactive
COc1cc2[nH]c(=S)nc(NCc3ccc(Cl)cc3)c2cc1OC	none
O=C(NNC(=O)c1ccccc1OCc1ccccc1)c1ccccc1F	none
CCCCN(C(=O)C(C)N1C(=O)c2ccccc2C1=O)c1c(N)n(CCCC)c(=O)[nH]c1=O (configuration not stated)	SIAE primary 19 | SIAE inh conf inactive
O=[N+]([O-])c1ccc(/C=N/N=C/c2ccc([N+](=O)[O-])o2)o1	none
Cc1ccc(S(=O)(=O)Nc2ccc3c(c2)CC(=O)N([C@H](C)CO)C[C@@H](C)[C@@H](CN(C)Cc2ccc(Oc4ccccc4)cc2)O3)cc1	none (no result: SIAE primary, mABHD4 FP, TCR-CD3 inh, HTRA1 inhibitor)
C/C(=N\NC(=O)c1cc(Br)ccc1O)c1ccccn1	none
CCCC(=O)N1CCC(O)(c2cccc(F)c2)CC1	SIAE primary 49 | SIAE inh conf inactive
CCCc1cn(CC[C@H]2CC[C@@H](NC(=O)Nc3ccccc3F)[C@@H](CO)O2)nn1	none (no result: SIAE primary, mABHD4 FP, TCR-CD3 inh, HTRA1 inhibitor)
C[C@@H]1CCCCO[C@@H](CN(C)S(=O)(=O)c2ccc(F)cc2)[C@@H](C)CN([C@@H](C)CO)C(=O)c2cc(NC(=O)Nc3ccccc3)ccc2O1	none (no result: SIAE primary, mABHD4 FP, TCR-CD3 inh, HTRA1 inhibitor)
c1cc2c(cc1-c1cnc3n1CCC3)OCCO2	SIAE primary 17 | SIAE inh conf inactive
CN(CCCCCCCCC(=O)/C=N/O)Cc1ccccc1	SIAE primary 22 | SIAE inh conf inactive
